This note sets out measurements from PubChem BioAssay.

A short description of assay [1]: inhibitors of TNFa-induced NFkB p65 translocation, primary screen, imaging, HUVEC, MLSMR starter and 10KST1 sets (AID 438;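 active means inhibition above 20% together with a positive visual image hit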;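 further: compound added about 3h40 before a 20 min TNFalpha stimulation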;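 on inhibition: signal is the nuclear over cytoplasmic p65 intensity ratio per well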). As to conditions: HUVEC TNFa-induced p65 nuclear translocation; cell count: measured here: nuclei count (cytotoxicity indicator), at 2.08 µM; inhibition: at 2 µM, stronger effect = higher value, 0% TNFa-plus-vehicle, 100% no-TNFa wells.
Assay [2] is described as follows: endothelial E-selectin expression blockers – imaging, HUVEC, immunofluorescence, MLSMR starter and 10KST1 sets, primary screen (AID 487;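 active means visually confirmed hit in the image check and inhibition above 20%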;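 on inhibition: signal is fraction of cell area covered by stained E-selectin grains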;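 on nuclei count: 100% = median nuclei count of all wells on the same plate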). Conditions: HUVEC TNFalpha-induced E-selectin immunofluorescence imaging, at 2 µM; inhibition: stronger effect = higher value; nuclei count: measured here: cell number, toxicity.
Assay [3] can be described thus: Primary imaging screen for DUSP6 inhibitors that restore phospho-Erk in transfected HeLa cells, chemical complementation (AID 609;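 active means compounds giving at least 50% inhibition in the cell-based MKP-3 phosphatase rescue imaging test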;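 on inhibition: phospho-Erk level distribution per well compared with pooled transfected vehicle control wells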). Conditions: HeLa MKP-3 transfected, phospho-Erk imaging KS statistic, at 10 µM, cells stimulated with TPA for 15 min.
Assay [4] concerns the target Dual specificity protein phosphatase 6 (Homo sapiens) (UniProt Q16828). The assay is described as above. Conditions: HeLa MKP-3 transfected, phospho-Erk imaging KS statistic; at 10 µM; stronger effect = higher value; cells stimulated with TPA for 15 min.
Assay [5] concerns the target Voltage-gated potassium channel subunit beta-2 (Rattus norvegicus) (UniProt P62483). Kind of assay: inhibitors of rat Kvbeta2 reductase activity – biochemical, NADPH fluorescence, primary screen (AID 622;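 active means fluorescence slope higher than the sample average by over 3 SD, cut at about -0.22 in these data, passing the limit was not always enough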;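 further: slope of raw intensity against log time taken from 70 to 1610 s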). Conditions: recombinant KvBeta, 4-cyanobenzaldehyde reduction, at 10 µM, stronger effect = higher value.
The target is the same in assay [6]. The assay can be described thus: enhancers of rat Kvbeta2 NADPH turnover – biochemical, NADPH fluorescence, primary screen (AID 623;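 active means NADPH fluorescence slope more negative than the mean of all samples by about 3 SD, 99.7% confidence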;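 further: fluorescence intensity change per second fitted from 20 to 320 s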). As to conditions: Recombinant KvBeta, NADPH fluorescence decrease slope, 10 min; at 10 µM; stronger effect = lower value.
Assay [7] has as its target Alpha-2C adrenergic receptor (Homo sapiens) (UniProt P18825). Kind of assay: compounds altering alpha2C-coupled GIRK flux – cell-based, HEK293 alpha2C/GIRK1/2, thallium flux, primary screen (AID 624).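 Further: slope of fluorescence ratio to pre-addition baseline per second over 15 to 24 s.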 As to conditions: thallium flux BTC fluorescence, at 10 µM, actives lie on both sides.
The nature of assay [8]: inhibitors of larval lipid processing in zebrafish, primary screen, whole organism, PED6 fluorescence, gall bladder and intestine (AID 686;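 active means a full or partial loss of lipid-probe fluorescence in the fish gall bladder, intestine or both, judged by eye; inactive means no fluorescence loss, or compound toxic to the fish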;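 further: larvae 5 to 7 days old with five fish per well; signal comes from phospholipase A2 cleavage of quenched PED6 carried via bile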). Conditions: Zebrafish larvae PED6 lipid processing, fluorescence scoring; screened at 20 µM (by protocol). Put shortly: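 system = live zebrafish larvae aged 5-7 days, whole organism | probe or stimulus = ingested quenched lipid PED6 at 100 nM | doses = 20 µM single dose | timing = overnight exposure | detection = fluorescence microscopy with visual scoring of gall bladder and intestine | read-out = visual per-well fluorescence inhibition score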

Assay [9] can be described thus: loss of swimming-algae plug formation – whole organism, Chlamydomonas reinhardtii, WT vs cilia-less mutant, absorbance, 96-well, primary screen (AID 463189;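 active means inhibition at or above 50% relative to wild type and mutant plate controls; inactive means inhibition below 50%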;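 further: 0% = wild type cc124 cells in DMSO and 100% = ciliumless bld1 mutant cells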). As to conditions: Chlamydomonas reinhardtii gravitaxis, OD600 absorbance, 2 days; at 10 µM; stronger effect = higher value.
The mark [10] stands for this setting: measured here: cell density z-score.
[11] abbreviates: measured here: nuclear c-Myc green intensity z-score.
[12] abbreviates: measured here: nuclear pErk red intensity z-score, stronger effect = higher value.

Calls of active or inactive are those of the source.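 How the source made its calls, unless noted: active means fluorescence slope after compound addition differing from the mean of all screened samples at 99.7% confidence, in either direction; inactive means the rest.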

Chain of Voltage-gated potassium channel subunit beta-2 (Rattus norvegicus) (P62483 whole entry, looked up): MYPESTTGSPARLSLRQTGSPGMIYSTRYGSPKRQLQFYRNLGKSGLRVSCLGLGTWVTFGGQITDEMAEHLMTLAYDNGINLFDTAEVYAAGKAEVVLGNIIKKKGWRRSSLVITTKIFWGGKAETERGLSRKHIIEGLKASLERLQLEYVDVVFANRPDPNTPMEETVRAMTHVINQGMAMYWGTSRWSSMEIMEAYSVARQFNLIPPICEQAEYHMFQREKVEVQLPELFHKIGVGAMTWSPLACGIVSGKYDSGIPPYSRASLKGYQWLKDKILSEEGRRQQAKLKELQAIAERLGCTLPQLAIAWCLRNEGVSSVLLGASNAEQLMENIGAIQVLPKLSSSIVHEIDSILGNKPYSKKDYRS
Chain of Alpha-2C adrenergic receptor (Homo sapiens) (P18825 whole entry, looked up): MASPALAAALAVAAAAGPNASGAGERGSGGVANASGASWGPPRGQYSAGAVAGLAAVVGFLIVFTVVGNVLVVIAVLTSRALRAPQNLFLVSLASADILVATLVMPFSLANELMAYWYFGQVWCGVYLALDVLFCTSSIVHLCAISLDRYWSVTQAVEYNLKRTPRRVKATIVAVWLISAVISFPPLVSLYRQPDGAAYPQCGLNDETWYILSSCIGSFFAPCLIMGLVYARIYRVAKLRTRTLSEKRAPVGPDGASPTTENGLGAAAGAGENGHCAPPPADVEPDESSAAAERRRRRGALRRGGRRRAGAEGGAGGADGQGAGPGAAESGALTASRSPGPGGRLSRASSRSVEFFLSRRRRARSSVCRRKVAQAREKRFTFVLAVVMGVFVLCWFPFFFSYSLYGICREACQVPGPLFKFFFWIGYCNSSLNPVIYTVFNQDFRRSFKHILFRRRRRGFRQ
Chain of Dual specificity protein phosphatase 6 (Homo sapiens) (Q16828 whole entry, looked up): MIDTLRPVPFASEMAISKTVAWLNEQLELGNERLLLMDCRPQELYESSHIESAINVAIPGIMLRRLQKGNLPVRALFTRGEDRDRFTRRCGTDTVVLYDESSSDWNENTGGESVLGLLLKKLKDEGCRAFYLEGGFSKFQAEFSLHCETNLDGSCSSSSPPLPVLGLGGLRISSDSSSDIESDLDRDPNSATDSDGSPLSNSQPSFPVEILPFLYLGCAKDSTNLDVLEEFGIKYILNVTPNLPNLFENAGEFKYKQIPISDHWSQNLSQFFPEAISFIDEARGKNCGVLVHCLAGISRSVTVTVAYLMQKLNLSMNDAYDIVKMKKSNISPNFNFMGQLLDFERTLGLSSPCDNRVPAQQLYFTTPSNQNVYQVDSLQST

In general, inhibition refers to the relative decrease from the control value, in per cent. Take `CC(C)(C)NCC(=O)c1c[nH]c2ccccc12`: in assay [1], the cell count is 535. Besides, the inhibition in assay [1] is -1.7% (inactive); in assay [2], -49.5% (inactive); in assay [4], -1.75% (inactive); in assay [9], -1.18% (inactive). This molecule yielded a nuclei count in assay [2] of 146%. Also, the z-score in assay [3] (setting [10]) was -0.736; in [3] (setting [11]), 1.42; in assay [3] (setting [12]), -0.666. In addition, in assay [5], the fluorescence slope is -0.35 (inactive). Also, the NADPH fluorescence slope in assay [6] is 5.2e-06 (inactive). For the same molecule, the slope in assay [7] was 0.00435 (inactive). Moreover, the result in assay [8] was inactive.

Turning to `Cc1ccc2[nH]c3c(c2c1)CN(C(=O)CN1CCN(c2ccccn2)CC1)CC3`, the cell count in [1] worked out at 563. Further, the inhibition was -9% (inactive) in [1], -69.3% (inactive) in assay [2], 4.72% (inactive) in [4] and 10.4% (inactive) in [9]. Also, in [2], the nuclei count stood at 144%. Besides, the z-score in assay [3] (setting [10]) was -1.22; in assay [3] (setting [11]), -0.583; in assay [3] (setting [12]), -0.448. The fluorescence slope in assay [5] is -0.453 (inactive). The NADPH fluorescence slope in assay [6] is -0.000143 (inactive). In addition, the slope in assay [7] was 0.00579 (inactive). The molecule was called inactive in assay [8].

As to `CCCOc1ccc(/C(O)=C2/C(=O)C(=O)N(CCN3CCOCC3)C2c2ccccc2)cc1` (stereo unspecified), the cell count in assay [1] was 365. Also, the inhibition is -10.5% (inactive) in assay [1], -132% (inactive) in [2], -0.159% (inactive) in assay [4] and -3.19% (inactive) in [9]. In addition, the nuclei count in assay [2] is 144%. Also, the values for the z-score in assay [3] (setting [10]), in assay [3] (setting [11]) and in assay [3] (setting [12]) were -0.109, 0.153 and 0.743, respectively. For the same molecule, the fluorescence slope in assay [5] is -0.426 (inactive). For the same molecule, the NADPH fluorescence slope in [6] was -6.6e-05 (inactive). Also, in assay [7], the slope is 0.00576 (inactive). Also, the outcome in assay [8] was inactive.

Turning to `Oc1ccccc1CNn1cnnc1`, the cell count in [1] was found to be 563. Also, the inhibition is -0.7% (inactive) in assay [1], -6.7% (inactive) in assay [2], -3.5% (inactive) in [4] and 18.3% (inactive) in assay [9]. In assay [2], this molecule returned a nuclei count of 168%. For the same molecule, the z-score in assay [3] (setting [10]) is -0.0903; in assay [3] (setting [11]) it was -0.194; in assay [3] (setting [12]), 0.333. Besides, the fluorescence slope in assay [5] was -0.324 (inactive). The NADPH fluorescence slope in [6] is 1.4e-05 (inactive). Besides, the slope in assay [7] was 0.00654 (inactive). Also, the molecule was classed as inactive in [8].

Regarding `Cc1csc2nc(CSc3nc4ccccc4o3)cn12`, in assay [1], the cell count was found to be 402. The inhibition in assay [1] is -8.4% (inactive); in assay [2] it was -53.8% (inactive); in assay [4], 3.56% (inactive); in assay [9] it was 5.29% (inactive). This molecule also gave a nuclei count in assay [2] of 108%. The z-score in assay [3] (setting [10]) is 0.0403; in [3] (setting [11]) it was 1.14; in [3] (setting [12]), -0.0493. The fluorescence slope in [5] is -0.545 (inactive). The NADPH fluorescence slope in assay [6] is -5.7e-05 (inactive). In addition, the slope in assay [7] is 0.00434 (inactive). Besides, the outcome in [8] was inactive.

As to `c1coc(-c2nnc3sc(Cc4cccs4)nn23)c1`, the cell count in assay [1] came out at 593. For the same molecule, the inhibition in [1] is -3.5% (inactive); in [2], 60.4% (inactive); in assay [4], -13.3% (inactive); in [9], 5.83% (inactive). The molecule also registered a nuclei count in assay [2] of 98.5%. Further, the z-score in assay [3] (setting [10]) was 0.488; in assay [3] (setting [11]), -1.26; in assay [3] (setting [12]) it was -0.189. The fluorescence slope in assay [5] was -0.5 (inactive). In [6], the NADPH fluorescence slope is -4.8e-06 (inactive). In addition, the slope in [7] is 0.00451 (inactive). Moreover, the call in [8] was inactive.

`CCOC(=O)c1ccc(NC(=O)Cn2nnc3ccccc32)cc1`: the cell count in assay [1] is 333. In addition, the inhibition in [1] was -8.2% (inactive); in assay [2], -17.3% (inactive); in assay [4], 7.48% (inactive); in assay [9], 37.7% (inactive). This molecule had a nuclei count in [2] of 84.8%. The z-score was 0.667 in [3] (setting [10]), 0.595 in assay [3] (setting [11]) and -0.72 in [3] (setting [12]). Also, in assay [5], the fluorescence slope was -0.538 (inactive). Besides, the NADPH fluorescence slope in assay [6] is -0.000163 (inactive). Further, the slope in assay [7] was 0.0051 (inactive). In [8], the result was inactive.

As to `CCOC(=O)COn1c(=O)c(-c2ccco2)[n+]([O-])c2ccccc21`, in assay [1], the cell count was 534. In addition, the inhibition in [1] was 1.6% (inactive); in assay [2] it was 3.6% (inactive); in [4] it was 8.76% (inactive); in assay [9] it was 34.2% (inactive). This molecule yielded a nuclei count in assay [2] of 130%. The figures for the z-score in assay [3] (setting [10]), in assay [3] (setting [11]) and in [3] (setting [12]) were 2.03, 1.19 and -0.23, respectively. For the same molecule, in assay [5], the fluorescence slope was -0.283 (inactive). Further, in assay [6], the NADPH fluorescence slope is -1.2e-05 (inactive). In addition, the slope in assay [7] was 0.00422 (inactive). For the same molecule, the molecule was classed as inactive in assay [8].

On to `CCCc1nnc(NC(=O)c2c(O)c3c([nH]c2=O)CCCC3)s1`, for which, in [1], the cell count stood at 312. For the same molecule, the inhibition in [1] is -15.5% (inactive); in [2], -42.9% (inactive); in assay [4], 17.5% (inactive); in [9], 14% (inactive). In [2], this molecule registered a nuclei count of 134%. Further, the z-score in assay [3] (setting [10]) was -0.253; in assay [3] (setting [11]) it was -0.454; in assay [3] (setting [12]), -0.547. For the same molecule, the fluorescence slope in [5] is -0.423 (inactive). For the same molecule, the NADPH fluorescence slope in assay [6] is -3.6e-05 (inactive). Moreover, in assay [7], the slope was 0.00662 (inactive). Also, the outcome in assay [8] was inactive.

`COc1ccc(-c2cc3nc4n(c(=O)c3s2)CCOC4)cc1`: the cell count in assay [1] was determined as 561. Also, the inhibition in assay [1] is -7.1% (inactive); in assay [2] it was 30.7% (inactive); in assay [4], -5.26% (inactive); in assay [9], 7.02% (inactive). Moreover, the nuclei count in [2] amounted to 157%. For the same molecule, the z-score in [3] (setting [10]) was -0.862; in assay [3] (setting [11]) it was -0.643; in assay [3] (setting [12]) it was -0.319. Moreover, in assay [5], the fluorescence slope is -0.185 (inactive). Further, the NADPH fluorescence slope in assay [6] was -1.6e-05 (inactive). Also, the slope in [7] is 0.0053 (inactive). Besides, the molecule was classed as inactive in assay [8].

In the case of `COc1ccc(C(=O)N2CCC(N3CCN(c4ccccc4)CC3)CC2)cc1OC`, the cell count in [1] came out at 420. The inhibition in assay [1] was -28.9% (inactive); in [2] it was -222% (inactive); in assay [4], 17.7% (inactive); in assay [9], 29.9% (inactive). In assay [2], this molecule came in with a nuclei count of 170%. In addition, the results for the z-score in assay [3] (setting [10]), in [3] (setting [11]) and in [3] (setting [12]) were 1.05, -0.675 and -0.812, respectively. For the same molecule, the fluorescence slope in assay [5] is -0.348 (inactive). Also, in assay [6], the NADPH fluorescence slope was 9.9e-06 (inactive). Further, the slope in assay [7] is 0.00411 (inactive). Also, in assay [8], the outcome was inactive.

For the molecule `CC(C)OC(=O)C(C#N)c1nc2ccccc2nc1N1CCN(Cc2ccc3c(c2)OCO3)CC1` (stereo unspecified), in [1], the cell count turned out to be 351. Also, the inhibition in [1] was -4.7% (inactive); in assay [2] it was -35.2% (inactive); in assay [4], 3.5% (inactive); in assay [9], 17% (inactive). The nuclei count in assay [2] is 129%. Also, the z-score in [3] (setting [10]) is -0.0424; in assay [3] (setting [11]) it was 0.237; in assay [3] (setting [12]), -0.926. Further, the fluorescence slope in [5] is -0.459 (inactive). The NADPH fluorescence slope in [6] is -0.000113 (inactive). In addition, in assay [7], the slope was 0.00323 (inactive). In addition, the call in assay [8] was inactive.
